According to ChEMBL document CHEMBL3259569 (J Med Chem, 2014):
Activity calls are given as the source filed them. The calls are words filed in the database; no cut-off is given here.

Assays:
HCT-116 [1] = assay: Induction of apoptosis in p53 knock down human HCT116 cells assessed as caspase-3 activation at 1 uM after 24 hrs by immunoblotting analysis; type: functional, cell-based
Histone deacetylase 5 = Histone deacetylase 5 (Homo sapiens, UniProt Q9UQL6); assay: Inhibition of HDAC5 (unknown origin) by fluorescence assay
Histone deacetylase 5, sequence (Q9UQL6 whole entry): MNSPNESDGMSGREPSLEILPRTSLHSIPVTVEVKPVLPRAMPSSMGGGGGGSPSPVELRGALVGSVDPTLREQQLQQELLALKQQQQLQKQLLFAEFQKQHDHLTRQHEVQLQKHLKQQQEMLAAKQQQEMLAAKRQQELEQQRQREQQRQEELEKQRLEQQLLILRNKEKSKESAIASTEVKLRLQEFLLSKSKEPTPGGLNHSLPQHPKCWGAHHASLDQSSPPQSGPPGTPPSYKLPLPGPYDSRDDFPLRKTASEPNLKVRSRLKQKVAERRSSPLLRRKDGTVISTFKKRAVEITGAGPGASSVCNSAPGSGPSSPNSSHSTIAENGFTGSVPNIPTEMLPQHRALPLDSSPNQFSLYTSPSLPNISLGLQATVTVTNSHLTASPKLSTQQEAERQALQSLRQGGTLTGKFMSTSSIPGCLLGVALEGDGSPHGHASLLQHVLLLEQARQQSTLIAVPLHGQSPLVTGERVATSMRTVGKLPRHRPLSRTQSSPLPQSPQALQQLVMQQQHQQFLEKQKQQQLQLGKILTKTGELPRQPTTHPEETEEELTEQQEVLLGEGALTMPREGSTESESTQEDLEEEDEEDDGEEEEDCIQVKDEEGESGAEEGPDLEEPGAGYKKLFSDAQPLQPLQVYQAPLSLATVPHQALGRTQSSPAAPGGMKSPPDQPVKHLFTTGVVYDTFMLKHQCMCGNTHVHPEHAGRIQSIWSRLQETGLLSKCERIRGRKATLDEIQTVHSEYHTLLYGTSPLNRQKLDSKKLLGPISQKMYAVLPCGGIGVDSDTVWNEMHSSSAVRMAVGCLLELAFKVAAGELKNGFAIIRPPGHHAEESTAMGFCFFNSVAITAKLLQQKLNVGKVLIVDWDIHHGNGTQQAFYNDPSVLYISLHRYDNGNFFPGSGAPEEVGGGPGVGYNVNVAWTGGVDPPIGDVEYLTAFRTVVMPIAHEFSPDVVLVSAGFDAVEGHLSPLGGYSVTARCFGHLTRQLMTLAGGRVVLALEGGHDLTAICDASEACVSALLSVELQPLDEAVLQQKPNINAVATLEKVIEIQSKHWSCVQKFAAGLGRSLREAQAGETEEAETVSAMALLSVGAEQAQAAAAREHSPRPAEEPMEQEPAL

Histone deacetylase 8 = biological target: T1, Histone deacetylase 8 (Homo sapiens, UniProt Q9BY41); assay: Inhibition of HDAC8 (unknown origin) by fluorescence assay
T1 sequence (Q9BY41 whole entry): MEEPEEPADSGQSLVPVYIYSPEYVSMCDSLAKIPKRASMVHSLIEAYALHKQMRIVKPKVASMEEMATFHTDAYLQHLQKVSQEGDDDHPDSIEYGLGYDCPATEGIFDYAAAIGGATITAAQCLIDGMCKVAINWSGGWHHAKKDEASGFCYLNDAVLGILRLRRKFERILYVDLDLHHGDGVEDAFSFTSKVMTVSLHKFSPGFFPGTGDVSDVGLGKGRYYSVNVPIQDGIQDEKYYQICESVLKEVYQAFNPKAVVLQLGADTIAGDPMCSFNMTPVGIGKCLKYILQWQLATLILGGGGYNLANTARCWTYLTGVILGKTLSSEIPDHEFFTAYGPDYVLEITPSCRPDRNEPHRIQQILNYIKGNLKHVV
Outline: (§1)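 Run by a contract testing lab. Compounds were dissolved in DMSO and tested in 10-dose IC50 mode, using 3-fold serial dilution starting at 10 μM. IC50 was taken from the dose series.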

Histone deacetylase 2 = Histone deacetylase 2 (Homo sapiens, UniProt Q92769)
Histone deacetylase 2, sequence (Q92769 whole entry): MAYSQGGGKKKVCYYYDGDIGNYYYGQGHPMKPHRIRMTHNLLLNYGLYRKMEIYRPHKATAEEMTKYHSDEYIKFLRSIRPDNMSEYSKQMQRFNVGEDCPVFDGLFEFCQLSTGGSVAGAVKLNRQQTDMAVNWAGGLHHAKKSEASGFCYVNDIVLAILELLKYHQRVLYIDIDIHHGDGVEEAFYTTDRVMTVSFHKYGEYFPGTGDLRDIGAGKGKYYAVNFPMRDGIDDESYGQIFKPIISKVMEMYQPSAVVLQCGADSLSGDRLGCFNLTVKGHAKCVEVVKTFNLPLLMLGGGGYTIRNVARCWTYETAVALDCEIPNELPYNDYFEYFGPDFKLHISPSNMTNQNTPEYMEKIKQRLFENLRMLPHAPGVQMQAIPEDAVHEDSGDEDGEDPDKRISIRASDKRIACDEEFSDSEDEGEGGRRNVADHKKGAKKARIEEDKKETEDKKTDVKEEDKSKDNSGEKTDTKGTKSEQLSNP

[2] = Clearance in ICR mouse at 2 mg/kg, iv by LC-MS/MS analysis; type: ADME, organism-based; set-up: dose 2 mg/kg, route intravenous; conditions: in vivo
Histone deacetylase 7 = biological target: T2, Histone deacetylase 7 (Homo sapiens, UniProt Q8WUI4); assay: Inhibition of HDAC7 (unknown origin) by fluorescence assay; outline: as §1
T2 sequence (Q8WUI4 whole entry): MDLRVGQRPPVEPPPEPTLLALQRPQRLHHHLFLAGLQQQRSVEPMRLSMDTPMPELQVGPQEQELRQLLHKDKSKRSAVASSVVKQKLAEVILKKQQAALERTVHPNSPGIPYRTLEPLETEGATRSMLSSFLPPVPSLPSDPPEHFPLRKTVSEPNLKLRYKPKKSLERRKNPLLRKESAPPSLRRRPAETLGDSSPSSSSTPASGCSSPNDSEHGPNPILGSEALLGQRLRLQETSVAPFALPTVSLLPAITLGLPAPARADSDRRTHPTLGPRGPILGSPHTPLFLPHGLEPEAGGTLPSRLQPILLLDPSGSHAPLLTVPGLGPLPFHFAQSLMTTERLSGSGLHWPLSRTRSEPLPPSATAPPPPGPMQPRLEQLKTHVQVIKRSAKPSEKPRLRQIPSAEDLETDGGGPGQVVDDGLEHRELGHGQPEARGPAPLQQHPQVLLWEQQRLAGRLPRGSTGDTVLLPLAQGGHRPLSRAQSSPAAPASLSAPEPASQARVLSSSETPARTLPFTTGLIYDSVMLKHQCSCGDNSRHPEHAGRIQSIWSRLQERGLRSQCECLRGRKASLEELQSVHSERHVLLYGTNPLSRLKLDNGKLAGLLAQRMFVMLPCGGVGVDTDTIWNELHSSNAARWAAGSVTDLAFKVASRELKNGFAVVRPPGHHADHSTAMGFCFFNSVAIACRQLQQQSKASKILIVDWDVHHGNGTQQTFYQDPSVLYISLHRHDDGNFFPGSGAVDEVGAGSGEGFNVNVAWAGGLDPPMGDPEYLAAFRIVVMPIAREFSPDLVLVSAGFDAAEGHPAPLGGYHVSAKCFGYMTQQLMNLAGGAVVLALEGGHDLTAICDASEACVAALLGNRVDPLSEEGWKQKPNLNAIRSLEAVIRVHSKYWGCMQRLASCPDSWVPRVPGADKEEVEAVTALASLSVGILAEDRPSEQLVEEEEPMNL

[3] = biological target: T3, Polyamine deacetylase HDAC10 (Homo sapiens, UniProt Q969S8); assay: Inhibition of HDAC10 (unknown origin) by fluorescence assay; outline: as §1
T3 sequence (Q969S8 whole entry): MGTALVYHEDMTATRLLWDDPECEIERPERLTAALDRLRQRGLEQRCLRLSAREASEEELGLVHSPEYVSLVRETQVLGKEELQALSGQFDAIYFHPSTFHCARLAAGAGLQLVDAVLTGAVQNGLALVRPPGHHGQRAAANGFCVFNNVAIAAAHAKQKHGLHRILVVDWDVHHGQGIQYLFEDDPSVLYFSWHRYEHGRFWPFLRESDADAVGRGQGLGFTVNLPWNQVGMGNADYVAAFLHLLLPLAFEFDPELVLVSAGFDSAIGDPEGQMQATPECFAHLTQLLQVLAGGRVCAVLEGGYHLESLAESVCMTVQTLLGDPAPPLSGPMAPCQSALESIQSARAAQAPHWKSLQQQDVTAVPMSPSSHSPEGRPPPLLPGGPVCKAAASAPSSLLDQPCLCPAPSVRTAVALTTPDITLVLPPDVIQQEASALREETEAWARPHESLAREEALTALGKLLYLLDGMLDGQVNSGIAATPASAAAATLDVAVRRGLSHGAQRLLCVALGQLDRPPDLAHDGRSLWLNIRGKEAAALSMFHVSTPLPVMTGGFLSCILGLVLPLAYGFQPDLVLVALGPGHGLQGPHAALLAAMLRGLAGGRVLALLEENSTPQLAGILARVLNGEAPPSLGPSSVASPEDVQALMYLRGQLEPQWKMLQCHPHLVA

HCT-116 [4] = assay: Induction of apoptosis in human HCT116 cells assessed as accumulation at sub-G1 phase at 1 uM by propidium iodide staining-based flow cytometric analysis; type: functional, cell-based; conditions: TDE = time-dependent effect
Outline: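 HCT116 cells exposed to 1 μM compound for varying time intervals; sub-G1 population quantified by flow cytometry.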

HCT-116 [5] = assay: Induction of apoptosis in human HCT116 cells assessed as increase in p53 protein level at 0.1 to 3 uM after 24 hrs by immunoblotting analysis; type: functional, cell-based
HCT-116 [6] = assay: Anticancer activity against human HCT116 cells assessed as disruption of 3-dimensional spheroid structure after 72 hrs by phase-contrast light microscopic analysis; type: functional, cell-based
Outline: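 HCT116 cells (4 × 10^3/well) grown 5 days in semisolid GFR-Matrigel/10% FBS-DMEM (1:1) to form 3D spheres, then exposed to compound for 72 h; sphere structure examined by phase-contrast light microscopy.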

HCT-116 [7] = assay: Antitumor activity against human HCT116 cells xenografted in nude athymic mouse assessed as tumor growth inhibition at 100 mg/kg/day, po after 2 to 16 days relative to control; type: functional; conditions: read-out: TGI
HCT-116 [8] = assay: Cytotoxicity against p53 knock down human HCT116 cells at 0.1 to 3 uM after 72 hrs by MTT assay; type: functional, cell-based
HT-29 = assay: Cytotoxicity against human HT-29 cells by MTT assay; type: functional, cell-based
[9] = Cytotoxicity against human H460 cells by MTT assay; type: functional, cell-based; conditions: NCI-H460
Outline: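 Antiproliferative IC50 in H460 cells; mean ± SD of at least three independent experiments.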

- IC50 (Histone deacetylase 5): 8.73 µM
- IC50 (Histone deacetylase 8): 1.39 µM
- IC50 (Histone deacetylase 2): 1.16 µM
- clearance [2]: 127 mL/min/kg
- IC50 (Histone deacetylase 7): 4.11 µM
- IC50 [3]: 4.13 µM
SMILES: O=C(/C=C/c1cccc(S(=O)(=O)n2ccc3cccnc32)c1)NO
- Activity (HCT-116 [1]): inactive
- Activity (HCT-116 [4]): tde
- Activity (HCT-116 [5]): Active
- Activity (HCT-116 [6]): Dose-dependent effect
- inhibition in vivo at 100 mg/kg/day (HCT-116 [7]): 66.9%
- Activity (HCT-116 [8]): inactive
- IC50 (HT-29): 1.24 µM
- IC50 [9]: 0.57 µM
